Experimental data taken from PubChem BioAssay AID602220 (Southern Research Specialized Biocontainment Screening …, 2012).
The source made the active and inactive calls.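 How the source made its calls: active means at least 30% inhibition of the enzyme at any tested dose; inactive means the rest.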

Target: M17 leucyl aminopeptidase (Plasmodium falciparum 3D7)
Assay: Inhibition of P. falciparum M17 aminopeptidase – biochemical, QFRET, set 2, counter-screen for PfM18AAP inhibitor project, dose response (AID 602220)
Conditions: recombinant PfM17LAP, H-Leu-NHMec fluorogenic cleavage; for inhibition: at 100 µM (top of the series)
How it was run: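 Test system – purified recombinant PfM17LAP, M17 leucine aminopeptidase of Plasmodium falciparum · Medium – Tris-HCl pH 7.5 plus CoCl2 · Dosing – ten twofold dilutions, 100 down to 0.2 µM, 2% DMSO · Incubation – 90 min reaction, room temperature · Detection – fluorescence of released NHMec, excitation 370 nm, emission 460 nm · Repeats – each concentration tested in triplicate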

Compound	inhibition	IC50
COc1ccc(CCNC(c2ccccc2)c2ccccc2)cc1OC	inactive	
Oc1ccc(-c2csc(NC3CCCC3)n2)cc1O		29.8 µM
CN1CCN(CCCc2ccc(O)c(O)c2)CC1		73.8 µM
CCc1ccc(NC(=O)Cc2nc(-c3ccc(O)c(O)c3)cs2)cc1		57.8 µM
CN1CCN(c2nc(-c3ccc(O)c(O)c3)cs2)CC1		29.4 µM
Oc1ccc(CCNc2c3ccccc3nc3ccccc23)cc1O		14.2 µM
CN1CCN(CCc2ccc(O)c(O)c2)CC1		94.3 µM
Oc1ccc(-c2csc(Nc3ncccn3)n2)cc1O		12.3 µM
Oc1ccc(CCNc2ccnc3ccccc23)cc1O		30.1 µM
COc1ccc(CCCN2CCN(C)CC2)cc1OC	inactive	
